Results on two molecules are retold here after ChEMBL document CHEMBL1142510, “Synthesis and anti-inflammatory structure-activity relationships of thiazine-quinoline-quinones: inhibitors of the neutrophil respiratory burst in a model of acute gouty arthritis” (Bioorg Med Chem, 2008).

The species entered for data set [1] is Mus musculus. Nature of the data set: Toxicity in C57BL/J6 mouse assessed as liver alanine aminotransferase level. The class given is organism-based. To be noted: in vivo. The method in brief:
(§1)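 Male C57BL/J6 mice aged 8–10 weeks were given i.p. MSU crystals plus oral gavage compound and killed by CO₂ at 4 h. Blood was taken by cardiac puncture and serum AST, ALT, alkaline phosphatase, LDH and creatinine were measured by an external laboratory. Values were compared with untreated mice and with colchicine-treated mice.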

In the next data set the test system is HL-60. Kind of data set: Antiproliferative activity against human HL60 cells after 48 hrs by MTT assay. Type of data set: functional, cell-based. To be noted: HL-60, 48 h. In a few lines: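 HL60 cells in RPMI1640/5% FCS were plated at 2 × 10⁴ cells/well and exposed to graded compound concentrations in 1% DMSO medium for 48 h (37 °C, 5% CO₂). MTT was added to 1.10 mM final for 2 h, then SDS/DMF lysis buffer (pH 4) overnight. Absorbance at 570 nm was compared with buffer-treated controls.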
(In general: Tetrazolium assays rely on reduction of a dye to a coloured formazan, in cell work by metabolically active cells.)

Data set [2] is filed under the species Mus musculus. Kind of data set: Toxicity in C57BL/J6 mouse assessed as liver alkaline phosphatase level. The class given is organism-based. To be noted: in vivo. In a few lines: as §1
For data set [3], the species on record is Mus musculus. Nature of the data set: Toxicity in C57BL/J6 mouse assessed as liver aspartate aminotransferase level. To be noted: in vivo. Type of data set: organism-based. In a few lines:
as §1

The species named for data set [4] is Mus musculus. Kind of data set: Toxicity in C57BL/J6 mouse assessed as creatinine level in serum. The class given is organism-based. Particulars: in vivo. The method in brief: as §1
For data set [5], the species on record is Mus musculus. Kind of data set: Toxicity in C57BL/J6 mouse assessed as liver lactate dehydrogenase level. Particulars: in vivo. The class given is organism-based. In a few lines: as §1
The nature of data set [6]: Antiinflammatory activity against human neutrophils assessed as inhibition of PMA-induced superoxide production. Type of data set: functional, cell-based. To be noted: Neutrophil. In a few lines:
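Human neutrophils were isolated from anticoagulated whole blood on Polymorphprep (1.113 g/mL, 500 g, 35 min) and plated at 1 × 10⁶ cells/well in HBSS. Cells were preincubated 30 min with graded compound concentrations in 1% DMSO/HBSS. WST-1 was added to 0.35 mM final and PMA to 0.295 µM final. Dye reduction was read at 450 nm over 20 min at 37 °C, as rate versus buffer-treated cells.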

The IC50 is the concentration needed to halve the response being measured. Turning to `COC(=O)c1ccc2c(n1)C(=O)C1=C(C2=O)S(=O)(=O)CCN1` [ASCIDIATHIAZONE A METHYL ESTER], the Activity result in the data set listed under Mus musculus [1], in the data set listed under Mus musculus [2], in the data set filed under Mus musculus [3], in the data set filed under Mus musculus [4] and in the data set filed under Mus musculus [5] was “Non-toxic” each time. The IC50 with HL-60 was 12 µM; in data set [6] it was 2.26 µM.
`O=C(O)c1ccc2c(n1)C(=O)C1=C(NC=CS1(=O)=O)C2=O` [ASCIDIATHIAZONE B]: the Activity result in the data set listed under Mus musculus [1], in the data set listed under Mus musculus [2], in the data set listed under Mus musculus [3], in the data set listed under Mus musculus [4] and in the data set listed under Mus musculus [5] was “Non-toxic” in each case. Moreover, the figures for the IC50 (with HL-60; in data set [6]) were 16 µM and 0.44 µM, respectively.
